ChEMBL document CHEMBL1122372, “Synthesis of aminomethyl-substituted cyclic imide derivatives for evaluation as anticonvulsants” (J Med Chem, 1983)
Calls of active or inactive are those of the source. No cut-off for these calls is given here.

Legend:
Mus musculus [1] = assay: Tested for anti maximal electroshock activity at 4 h; - denotes inactive up to 600 mg/kg; assay type: functional, organism-based; parameters: dose 600 mg/kg
Method in brief: (§1)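 Phase I screen in mice run by the NINCDS Antiepileptic Drug Development Program. Four mice per dose, scored 0.5 and 4 h after dosing, for prevention of tonic hindlimb extension following maximal electroshock. Doses were 30, 100, 300 or 600 mg/kg. Activity is the lowest dose protecting at least one of four animals, provided a second trial confirms it.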

Mus musculus [2] = assay: Anti-pentylenetetrazole activity at 0.5 hr in mice […]; +=Compound is active at 300 mg/kg; assay type: functional, organism-based
Method in brief: (§2)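 Phase I screen in mice run by the NINCDS Antiepileptic Drug Development Program. Four mice per dose, scored 0.5 and 4 h after dosing, for protection against seizures induced by 85 mg/kg subcutaneous pentylenetetrazole. Dose levels were 30, 100, 300 and 600 mg/kg. Activity is the lowest dose at which at least one of four animals is protected, confirmed in a second trial.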

Mus musculus [3] = assay: Tested for anti maximal electroshock activity at 0.5 hr at dose 100 mg/kg; ++=Compound is active at 100 mg/kg; assay type: functional, organism-based; method in brief: as §1
Mus musculus [4] = assay: Tested for rotarod neurotoxicity, number of deaths from respiratory depression among four animals given a dose 600 mg/kg was reported
Mus musculus [5] = assay: Tested for anti-pentylenetetrazole activity in mice at 4 h; - denotes inactive up to 600 mg/kg; assay type: functional, organism-based; parameters: dose 600 mg/kg; method in brief: as §2
Mus musculus [6] = assay: Anti-pentylenetetrazole activity at 0.5 hr in mice […]; += Compound is active at 300 mg/kg; assay type: functional, organism-based; method in brief: as §2
Mus musculus [7] = assay: Tested for rotarod neurotoxicity, number of deaths from respiratory depression among four animals given a dose 600 mg/kg was reported; inactive; assay type: functional
Mus musculus [8] = assay: Tested for anti maximal electroshock activity at 0.5 hr […]; += Compound is active at 300 mg/kg; assay type: functional, organism-based; method in brief: as §1
Mus musculus [9] = species: Mus musculus; assay: (§3) Effective dose against maximal electroshock seizures in mice, at 0.5 hr; assay type: functional
Method in brief: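 Phase II quantification in mice under the NINCDS Antiepileptic Drug Development Program. Protection against maximal electroshock, scored as prevention of tonic hindlimb extension, was measured at the time of peak effect, 0.5 h after dosing. Median effective dose was derived by probit analysis with 95% confidence intervals.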

Mus musculus [10] = species: Mus musculus; assay: as §3; assay type: functional; remark: listed apart in the source
Method in brief: (§4)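 Phase II quantification in mice by the NINCDS Anticonvulsant Drug Development Program. Median effective dose against maximal electroshock-induced seizures, measured at the time of peak effect, 0.5 h. The 95% confidence intervals come from probit analysis.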

[11] = Tested for Neurotoxicity in rotarod test; assay type: toxicity, organism-based; conditions: mouse, in vivo
Method in brief: (§5)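 Phase I rotarod neurotoxicity in mice, run by the NINCDS Antiepileptic Drug Development Program. Doses were 30, 100, 300 or 600 mg/kg. Deaths from respiratory depression were counted among four animals given 600 mg/kg.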

Mus musculus [12] = assay: Anti-pentylenetetrazole activity; - denotes inactive up to 600 mg/kg; assay type: functional, organism-based; parameters: dose 600 mg/kg; method in brief: as §2
Mus musculus [13] = assay: Tested for rotarod neurotoxicity, number of deaths from respiratory depression among four animals given a dose 600 mg/kg was reported; assay type: organism-based; parameters: dose 600 mg/kg; conditions: in vivo
Mus musculus [14] = assay: Anti-pentylenetetrazole activity at 0.5 h; - denotes inactive up to 600 mg/kg; assay type: functional, organism-based; parameters: dose 600 mg/kg; method in brief: as §2
[15] = Tested for rotarod neurotoxicity at dose 300 mg/kg; assay type: organism-based; parameters: dose 300 mg/kg; conditions: mouse, in vivo; method in brief: as §5
Mus musculus [16] = assay: Tested for rotarod neurotoxicity, number of deaths from respiratory depression among four animals given a dose 600 mg/kg was reported; conditions: in vivo
Mus musculus [17] = species: Mus musculus; assay: Effective dose against maximal electroshock seizures in mice, at 0.5 h; assay type: functional; method in brief: as §4
Mus musculus [18] = assay: Tested for anti maximal electroshock activity at 4 h; += Compound is active at 300 mg/kg; assay type: functional, organism-based; parameters: dose 300 mg/kg; method in brief: as §1
[19] = Tested for neurotoxicity in rotarod test; assay type: toxicity, organism-based; conditions: mouse, in vivo; method in brief: as §5

CC(=O)NCC1(C)CC(=O)N(Cc2ccccc2)C1=O (stereo not given)
MES (Mus musculus [1]): Not toxic
PTZ (Mus musculus [2]): active at 300 mg/kg
MES (Mus musculus [3]): active at 100 mg/kg
NT (Mus musculus [4]): 0
PTZ (Mus musculus [5]): Not toxic

CC(=O)NCC1CC(=O)N(Cc2ccccc2)C1=O (stereo not given)
MES (Mus musculus [1]): Not toxic
PTZ (Mus musculus [6]): active at 300 mg/kg
NT (Mus musculus [7]): 0
MES (Mus musculus [8]): active at 300 mg/kg
PTZ (Mus musculus [5]): Not toxic

CN1C(=O)CC(C)(c2ccccc2)C1=O (stereo not given) [METHSUXIMIDE]
ED50 (Mus musculus [9]): 76.3 mg/kg

CN1C(=O)CC(c2ccccc2)C1=O (stereo not given) [PHENSUXIMIDE]
ED50 (Mus musculus [9]): 112 mg/kg

O=C1CC(CNCc2ccccc2)C(=O)N1Cc1ccccc1 (stereo not given)
ED50 (Mus musculus [10]): 136 mg/kg
MES (Mus musculus [1]): Not toxic
TD50 [11]: 267 mg/kg
PTZ (Mus musculus [12]): Not toxic
PTZ (Mus musculus [5]): Not toxic
NT (Mus musculus [13]): 4

CC1(CN)CC(=O)N(Cc2ccccc2)C1=O (stereo not given)
PTZ (Mus musculus [14]): Not toxic
TD50 [15]: 228 mg/kg
NT (Mus musculus [16]): 2
ED50 (Mus musculus [17]): 66.4 mg/kg
MES (Mus musculus [18]): active at 300 mg/kg
PTZ (Mus musculus [5]): Not toxic

Cl.NCC1CC(=O)N(Cc2ccccc2)C1=O (stereo not given)
PTZ (Mus musculus [14]): Not toxic
MES (Mus musculus [1]): Not toxic
TD50 [19]: 268 mg/kg
NT (Mus musculus [16]): 4
ED50 (Mus musculus [17]): 108 mg/kg
PTZ (Mus musculus [5]): Not toxic
